High-throughput results: PubChem BioAssay, several laboratories
This is a sample that favours compounds with a hit; in the whole collection about 2.9% have one here.
HCV core dimer: blocks dimerization of HCV core protein | TR-FRET GST/Flag-core106 dimerization, 1536-well | inhibition, % at 5 µM | actives 0.33% (n = 300,000) | AID 1899;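 active = inhibition above the mean of all tested compounds plus 3 SD, set per screening campaign, cut at about 45% in these data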
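Assay system: Tagged HCV core106 pair (GST and Flag) | Buffer or medium: KF-containing HEPES buffer, pH 7.45, DTT, CHAPS, BSA | Also added: Eu donor and XL665 acceptor anti-tag antibodies | Dosing: One concentration, 5 µM, in 0.5% DMSO | Timing: 4 h at 22.5 °C | Technique: TR-FRET 671 and 617 nm emission | Repeats: Singlicate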
ABHD5 PLIN5 PPI: ABHD5-PLIN5 protein interaction inhibition. AID 602281. Split G. princeps luciferase complementation, luminescence, 4 h. inhibition, % at 4 µM. Q00G26+Q8WTS1. actives 0.78% (n = 360,000);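 active = inhibition above the mean inhibition across every tested compound plus 3 SD, cut at about 22% in these data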
A3A deaminase: human APOBEC3A DNA deaminase inhibition. P31941. recombinant A3A, FAM/TAMRA ssDNA deamination fluorescence. inhibition, % at 20 µM. actives 0.41% (n = 330,000). AID 493011;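 active = at least 40% inhibition at 20 µM here, with at most 30% in a related deaminase screen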
Target sequence (P31941 whole entry, looked up): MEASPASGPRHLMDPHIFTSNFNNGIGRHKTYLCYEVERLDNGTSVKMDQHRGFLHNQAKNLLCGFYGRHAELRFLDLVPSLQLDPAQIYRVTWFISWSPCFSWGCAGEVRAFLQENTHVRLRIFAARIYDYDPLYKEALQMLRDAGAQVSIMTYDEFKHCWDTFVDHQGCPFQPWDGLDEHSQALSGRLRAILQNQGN
APOBEC3G inh: blocks human APOBEC3G single-stranded DNA deamination. recombinant A3G, ssDNA deamination FAM/TAMRA fluorescence. AID 493012. actives 0.28% (n = 330,000). inhibition, % at 20 µM;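 active = inhibition of at least 40% at 20 µM, with no more than 30% in the related APOBEC3A deaminase screen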
PRMT1 inh: inhibitors of human PRMT1; recombinant PRMT1, activity-based probe fluorescence polarization; inhibition, % at 2.79 µM; actives 1.3% (n = 370,000);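 active = inhibition above about 21% made by adding two undisclosed values, limit read from the data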
Target sequence (Q99873 whole entry, looked up): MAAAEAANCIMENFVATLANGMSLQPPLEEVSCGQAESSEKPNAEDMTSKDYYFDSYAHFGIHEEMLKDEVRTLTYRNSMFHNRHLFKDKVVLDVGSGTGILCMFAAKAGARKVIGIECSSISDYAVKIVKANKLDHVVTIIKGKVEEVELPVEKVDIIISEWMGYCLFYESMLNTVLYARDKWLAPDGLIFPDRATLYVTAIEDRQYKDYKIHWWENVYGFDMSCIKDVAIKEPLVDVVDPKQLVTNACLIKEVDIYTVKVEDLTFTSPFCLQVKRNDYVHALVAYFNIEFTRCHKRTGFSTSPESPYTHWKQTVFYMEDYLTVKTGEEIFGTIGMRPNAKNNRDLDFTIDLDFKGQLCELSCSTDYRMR
NS3 helicase inh: blocks Hepatitis C virus NS3 helicase unwinding. NS3 helicase DNA unwinding, Cy5 molecular beacon fluorescence. inhibition, % at 10.9 µM. actives 0.56% (n = 290,000). AID 1800;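 active = inhibition above the mean of all tested compounds plus 3 SD, set per campaign, cut at about 35% in these data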
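Test system: hepatitis C virus NS3 helicase domain fragment enzyme. Also added: annealed dual-labelled DNA beacon duplex, ATP-started. Timing: 60 min unwinding reaction at 25 °C after ATP addition. Technique: Cy5 fluorescence. Measure: % inhibition of unwinding.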
ABHD5 PLIN5 conf: confirmation of human ABHD5-PLIN5 interaction inhibitors; shares compounds with ABHD5 PLIN5 PPI; actives 67% (n = 2,200); AID 651612; biochemical ABHD5-PLIN5 interaction, luminescence; inhibition, % at 4 µM; in the data active = inhibition above about 23%
HNF4 split-luc: HNF4 split-luciferase signal hit, counter-screen; HNF4 dimerization, luminescence, biochemical; inhibition, % at 4 µM; actives 77% (n = 2,200); shares compounds with ABHD5 PLIN5 PPI; AID 651674;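 active = mean inhibition across replicate wells exceeding the computed hit threshold, cut at about 13% in these data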;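 note: light from luciferase halves that rejoin when HNF4 fusion proteins dimerize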
Hits are given with their value; - = inactive; . = not tested or not shown; ! = not confirmed by another sample.

SMILES | HCV core dimer | ABHD5 PLIN5 PPI | A3A deaminase | APOBEC3G inh | PRMT1 inh | NS3 helicase inh | ABHD5 PLIN5 conf | HNF4 split-luc
Cc1cc(=O)oc2c(C(=O)/C=C\c3cccs3)c(O)ccc12 | - | 39.1 | - | - | - | - | 39.1 | 45.4
O=C(Nc1ccccn1)C(=O)Nc1ccccn1 | - | - | - | - | - | - | . | .
C=C[C@]1(C)C[C@@H](OC(=O)CSCCN(CC)CC)[C@]2(C)C(C)CC[C@]3(CCC(=O)[C@H]32)[C@@H](C)[C@@H]1O (some centres undefined) | - | 23.4! | - | - | - | . | 33.1 | -
COC(=O)C1CN(Cc2ccc(C)cc2)CCS(=O)(=O)N1Cc1cn(Cc2ccc(F)cc2)nn1 (centres undefined) | . | . | . | . | - | . | . | .
Oc1ccc(C[C@H]2CN([C@@H](Cc3ccccc3)CN3CCCC3CN3C(=S)NC[C@@H]3Cc3ccccc3)C(=S)N2CCc2ccccc2)cc1 (some centres undefined) | . | - | . | . | - | . | . | .
O=C1c2ccccc2NC(c2ccc(-c3ccc(F)cc3)o2)N1O (centres undefined) | . | 38 | - | - | - | . | - | 13
COc1ccc(CCNC(=O)CSc2nc3[nH]ncc3c(=O)n2-c2ccc(C)c(Cl)c2)cc1OC | . | - | . | . | - | - | . | .
O=C(C=Cc1ccco1)c1cc(Cl)ccc1O | . | 26.9 | . | . | - | . | 53.0 | 33.9
Cc1cc(CNC[C@H]2O[C@@H](n3cnc4c(N)ncnc43)[C@H](O)[C@@H]2O)no1 | . | - | . | . | - | . | . | .
O=C(C=Cc1ccccc1Cl)c1ccccc1 | . | 36.7 | . | . | - | . | 88.2 | 70.9
Cc1ccc(NC(=O)[C@@H](Cc2ccccc2)NC(=O)[C@H]2O[C@@H](n3ccc(=O)[nH]c3=O)[C@H](O)[C@@H]2O)cc1C | . | . | . | . | - | . | . | .
CC1(C(=O)NS(=O)(=O)c2ccccc2OC(F)(F)F)CCN1C(=O)c1ccco1 (centres undefined) | . | - | . | . | - | . | . | .
COc1cc(/C=C/C(=O)c2cccc([N+](=O)[O-])c2)cc(OC)c1OC | - | 30 | - | - | - | - | 95 | 92
C=C1C(=O)[C@]23C[C@H]1CCC2[C@@]1(C)C(C[C@@H]3O)[C@](C)(C(=O)O)C[C@H](O)[C@@H]1O (some centres undefined) | . | 38.1 | . | . | - | . | 37.6 | 82.6
O=C(NCc1ccccc1)C1Nc2ccc(OC(F)(F)F)cc2C2C=CCC12 (centres undefined) | - | - | - | - | - | . | . | .
N#CC1=C(Nc2ccccc2Cl)SC2(CCCC2)NC1=O | . | 33 | . | . | . | . | - | 19
COCCn1c(SCC(=O)c2ccc3c(c2)OCCO3)nnc1-c1ccco1 | - | - | - | - | - | - | . | .
O=C(Nc1ccc2c(c1)OCCO2)C1c2ccccc2OCC(=O)N1Cc1cccnc1 (centres undefined) | . | - | . | . | - | . | . | .
CCN(CC)CCOc1ccc(/C(=C(\Cl)c2ccccc2)c2ccccc2)cc1 | - | 48.9 | - | - | - | . | 75.9 | 28.5
CC(=O)OCC1OC(OC2C[C@]3(C)C(CC(O)C4C([C@](C)(CCC=C(C)C)OC5OC(CO)C(O)C(O)C5O)CC[C@]43C)[C@@]3(C)CCC(O)C(C)(C)C23)C(O[C@@H]2OC(C)C(O)C(O)C2O)C(O)C1O (some centres undefined) | . | - | - | - | . | . | . | .
Clc1ccc(OCCOCCNCc2ccccc2)cc1Cl | - | - | - | - | - | - | . | .
Cc1ccc2c(c1)CCCN2S(=O)(=O)c1cccc(C(=O)Nc2ccccc2C(=O)O)c1 | - | - | - | - | - | - | . | .
CCOC(=O)[C@]12CCCC=C1N(Cc1ccc(Cl)cc1Cl)C(=O)[C@H](CC(=O)NCc1cccc3ccccc13)C2 | . | - | . | . | - | . | . | .
Clc1ccc2nc(-c3ccco3)c(Cc3ccccc3)n2c1 | . | 55.1 | . | . | 24.3 | . | 57.6 | 72.4
CC(C)NC(=O)N[C@@H]1C[C@@H]2O[C@@H](CO)CC[C@@H]2O[C@@H]1CCc1ccc(-c2ccc(F)cc2)cc1 | . | . | . | . | - | . | . | .
SMILES | HCV core dimer | ABHD5 PLIN5 PPI | A3A deaminase | APOBEC3G inh | PRMT1 inh | NS3 helicase inh | ABHD5 PLIN5 conf | HNF4 split-luc
CC(Oc1ccccc1F)C(=O)NNC(=O)c1ccc(F)c(S(=O)(=O)N2CCOCC2)c1 (centres undefined) | . | 63.3 | - | - | - | - | - | -
O=C1C(=C(I)I)c2ccccc2-c2ccccc21 | . | 43.3 | . | . | - | . | 101.2 | 101.8
COc1cc(/C=C2\C(=O)NN(c3ccccc3)C2=O)ccc1OCC(N)=O | - | . | - | - | - | - | . | .
O=C(NCc1cccnc1)c1ccc(COc2ccc(Cl)cc2Cl)o1 | - | - | - | - | - | - | . | .
O=C1OC(c2ccccc2)=N/C1=C\C=C\c1ccccc1[N+](=O)[O-] | - | - | - | - | - | - | . | .
COc1ccc(/C=C/C(=O)OCc2cc(=O)n3c(n2)sc2ccccc23)cc1 | - | - | - | - | - | - | . | .
CCC1(C)N=C(c2ccc3c(c2)OCO3)CC(c2ccccc2O)N1 (centres undefined) | - | 50 | - | - | - | - | 91 | 65
COc1cc(/C=N/n2cnnc2)ccc1OC(=O)c1ccco1 | - | - | - | - | - | - | . | .
O=c1c(C(c2ccc(O)cc2)c2c(O)nc3n(c2=O)CCCS3)c(O)nc2n1CCCS2 | - | 28.6 | - | - | - | - | 83.7 | 71.4
COc1ccc(NCc2nc3ccccc3n2CCOc2ccc(C)cc2)cc1 | - | 24.8 | - | - | - | - | - | -
CCCCC(=O)NC(=S)Nc1ccc(Cl)c(C(=O)O)c1 | - | - | - | - | - | - | . | .
COc1ccccc1C(c1c(O)nc(SC)[nH]c1=O)c1c(O)nc(SC)[nH]c1=O | - | 23.5 | - | - | - | . | 48.6 | 42.5
COCCCN1CCN(C2Cc3ccccc3Sc3ccc(Cl)cc32)CC1 (centres undefined) | - | 25 | - | - | - | - | - | -
CCn1nc(C)c(CNC(=O)c2cc(COc3ccccc3SC)on2)c1C | - | - | - | - | - | - | . | .
C#CCOCCOCCOCCNc1nc(N2CCN(C(=O)CCCCCCCCCCNC(=O)[C@H](CCCCN)n3cc(CCCC(=O)O)nn3)CC2)nc(N2CCN(C(=O)CCCCCCCCCCNC(=O)[C@H](CCCCN)n3cc(CCCC(=O)O)nn3)CC2)n1 | - | - | - | - | . | . | . | .
